*1 amine or outer side, *2 acyl side, *3 side chain or, on linkers, in order; H or OH if unused. Where a SMILES comes first, the peptide text is derived from it. Bridges are numbered along the chain shown (N, C = ends). [ ]: non-standard residue; d: D form. N(2-mercaptoethyl)Gly = O=C(CN(CCS[*:3])[*:1])[*:2]
Key:
[1] = molecular target: Somatostatin receptor type 3 (Homo sapiens, UniProt P32745); assay: Binding affinity of human Somatostatin receptor type 3 (hsst3) by the displacement of [125I]- Tyr11 somatostatin-14 in CHO-K1 cells; type: cell-based
In short: (§1)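 Membranes from CHO-K1 cells stably expressing each cloned human receptor, prepared in 50 mM Tris-HCl pH 7.8 with EGTA, MgCl2 and protease inhibitors. Membranes (0.2 or 0.4 mg/mL protein, receptor-dependent) incubated with 125I-Tyr11 somatostatin-14 for 45 min at room temperature. Nonspecific binding taken with […] somatostatin. Bound ligand separated by GF/C filtration and counted. Triplicate wells, at least two experiments. IC50 taken from inhibition curves, mean ± SEM.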

[2] = molecular target: Somatostatin receptor type 1 (Homo sapiens, UniProt P30872); assay: Binding affinity of human Somatostatin receptor type 1 (hsst1) by the displacement of [125I]- Tyr11 somatostatin-14 in CHO-K1 cells.; type: cell-based; in short: as §1
[3] = molecular target: Somatostatin receptor type 5 (Homo sapiens, UniProt P35346); assay: Binding affinity of human Somatostatin receptor type 5 (hsst5) by the displacement of [125I]- Tyr11 somatostatin-14 in CHO-K1 cells; type: cell-based; in short: as §1
[4] = molecular target: Somatostatin receptor type 2 (Homo sapiens, UniProt P30874); assay: Binding affinity of human Somatostatin receptor type 2 (hsst2) by the displacement of [125I]- Tyr11 somatostatin-14 in CHO-K1 cells; type: cell-based; in short: as §1
[5] = molecular target: Somatostatin receptor type 4 (Homo sapiens, UniProt P31391); assay: Binding affinity of human Somatostatin receptor type 4 (hsst4) by the displacement of [125I]- Tyr11 somatostatin-14 in CHO-K1 cells; type: cell-based; in short: as §1
[6] = Half life in renal homogenate; type: ADME, tissue-based
In short: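 Peptides at 0.4 mg/mL final were incubated in rat renal homogenate at 37 °C for up to 4 h. Samples were taken at several time points. The fraction of intact peptide was measured by HPLC from the loss of major-peak area.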

Chain of Somatostatin receptor type 5 (P35346 whole entry): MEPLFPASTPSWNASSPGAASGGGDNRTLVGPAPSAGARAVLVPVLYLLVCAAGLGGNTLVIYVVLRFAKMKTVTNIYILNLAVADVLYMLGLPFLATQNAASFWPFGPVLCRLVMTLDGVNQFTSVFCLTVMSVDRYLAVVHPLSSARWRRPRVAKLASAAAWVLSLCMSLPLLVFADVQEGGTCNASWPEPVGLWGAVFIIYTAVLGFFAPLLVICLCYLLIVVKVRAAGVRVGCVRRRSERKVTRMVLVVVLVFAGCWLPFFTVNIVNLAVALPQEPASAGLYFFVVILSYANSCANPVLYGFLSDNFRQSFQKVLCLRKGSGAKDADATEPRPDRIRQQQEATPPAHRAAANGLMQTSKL
Chain of Somatostatin receptor type 2 (P30874 whole entry): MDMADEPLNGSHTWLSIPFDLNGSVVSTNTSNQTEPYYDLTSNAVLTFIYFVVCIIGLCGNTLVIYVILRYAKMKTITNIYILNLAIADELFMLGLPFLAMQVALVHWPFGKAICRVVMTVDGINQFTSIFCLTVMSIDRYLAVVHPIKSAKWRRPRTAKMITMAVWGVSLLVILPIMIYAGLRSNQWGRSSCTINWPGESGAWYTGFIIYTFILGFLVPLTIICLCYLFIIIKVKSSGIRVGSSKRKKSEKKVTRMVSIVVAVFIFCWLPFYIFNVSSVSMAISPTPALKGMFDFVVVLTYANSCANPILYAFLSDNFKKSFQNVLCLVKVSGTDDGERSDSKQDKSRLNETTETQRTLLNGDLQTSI
Chain of Somatostatin receptor type 3 (P32745 whole entry): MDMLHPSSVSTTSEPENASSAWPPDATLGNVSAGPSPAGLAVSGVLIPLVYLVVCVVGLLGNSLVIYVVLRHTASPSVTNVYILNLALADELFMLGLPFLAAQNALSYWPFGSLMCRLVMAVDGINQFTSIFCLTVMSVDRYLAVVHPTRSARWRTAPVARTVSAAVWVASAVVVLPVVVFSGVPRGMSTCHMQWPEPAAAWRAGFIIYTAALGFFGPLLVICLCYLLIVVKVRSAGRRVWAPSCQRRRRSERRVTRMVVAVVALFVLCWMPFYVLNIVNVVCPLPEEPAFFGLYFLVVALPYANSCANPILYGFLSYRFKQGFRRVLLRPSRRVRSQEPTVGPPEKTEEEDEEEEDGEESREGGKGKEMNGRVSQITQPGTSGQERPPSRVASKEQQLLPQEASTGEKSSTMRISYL
Chain of Somatostatin receptor type 4 (P31391 whole entry): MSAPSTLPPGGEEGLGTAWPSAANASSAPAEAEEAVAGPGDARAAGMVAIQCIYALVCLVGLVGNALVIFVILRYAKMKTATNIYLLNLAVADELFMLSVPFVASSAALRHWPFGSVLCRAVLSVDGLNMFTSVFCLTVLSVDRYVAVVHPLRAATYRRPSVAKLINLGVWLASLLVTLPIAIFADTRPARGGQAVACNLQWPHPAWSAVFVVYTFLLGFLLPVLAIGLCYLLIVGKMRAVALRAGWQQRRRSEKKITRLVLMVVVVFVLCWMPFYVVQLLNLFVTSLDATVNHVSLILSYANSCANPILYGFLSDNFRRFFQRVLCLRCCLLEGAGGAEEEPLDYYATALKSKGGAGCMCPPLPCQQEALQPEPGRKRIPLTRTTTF
Chain of Somatostatin receptor type 1 (P30872 whole entry): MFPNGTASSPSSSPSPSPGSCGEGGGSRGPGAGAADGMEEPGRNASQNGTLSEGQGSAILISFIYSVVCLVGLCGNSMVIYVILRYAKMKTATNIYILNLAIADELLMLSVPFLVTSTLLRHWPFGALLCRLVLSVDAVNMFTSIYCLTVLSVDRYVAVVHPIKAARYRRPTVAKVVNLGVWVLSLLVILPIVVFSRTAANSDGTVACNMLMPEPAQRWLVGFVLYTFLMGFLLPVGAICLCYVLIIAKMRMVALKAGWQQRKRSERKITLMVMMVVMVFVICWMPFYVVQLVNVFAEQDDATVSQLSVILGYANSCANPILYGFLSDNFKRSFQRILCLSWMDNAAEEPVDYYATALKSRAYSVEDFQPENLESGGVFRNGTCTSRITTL

| SMILES | IC50 ([1]; cho-k1) [nM] | IC50 ([2]; cho-k1) [nM] | IC50 ([3]; cho-k1) [nM] | IC50 ([4]; cho-k1) [nM] | IC50 ([5]; cho-k1) [nM] | IC50 [1] [nM] | IC50 [2] [nM] | IC50 [3] [nM] | IC50 [4] [nM] | IC50 [5] [nM] | half-life [6] [h] |
| --- | --- | --- | --- | --- | --- | --- | --- | --- | --- | --- | --- |
| C[C@@H](O)[C@@H]1NC(=O)[C@@H](CCCCN)NC(=O)[C@@H](Cc2c[nH]c3ccccc23)NC(=O)[C@@H](Cc2c[nH]c3ccccc23)NC(=O)[C@H](Cc2ccccc2)NC(=O)C(NC(=O)[C@@H](N)Cc2ccccc2)CSSCCN(CC(N)=O)C(=O)[C@@H](Cc2ccccc2)NC1=O (stereo not given in full) | > 100 | > 1000 | 4.5 | 12.8 | 35.9 |  |  |  |  |  |  |
| C[C@@H](O)[C@@H]1NC(=O)[C@@H](CCCCN)NC(=O)[C@@H](Cc2c[nH]c3ccccc23)NC(=O)[C@@H](Cc2c[nH]c3ccccc23)NC(=O)[C@H](Cc2ccccc2)NC(=O)CN(C(=O)[C@@H](N)Cc2ccccc2)CCSSCCN(CC(N)=O)C(=O)[C@@H](Cc2ccccc2)NC1=O | > 100 | > 1000 | 18.2 | 2.5 | > 100 |  |  |  |  |  |  |
| C[C@@H](O)[C@@H]1NC(=O)[C@H](CCCCN)NC(=O)[C@@H](Cc2c[nH]c3ccccc23)NC(=O)[C@H](Cc2c[nH]c3ccccc23)NC(=O)[C@H](Cc2ccccc2)NC(=O)CCCNC(=O)CCCN(CC(N)=O)C(=O)[C@H](Cc2ccccc2)NC1=O |  |  |  |  |  | > 100 | > 1000 | 1 | 3 | 7 |  |
| C[C@@H](O)[C@@H]1NC(=O)[C@H](CCCCN)NC(=O)[C@@H](Cc2c[nH]c3ccccc23)NC(=O)[C@H](Cc2c[nH]c3ccccc23)NC(=O)[C@H](Cc2ccccc2)NC(=O)[C@@H](N)CSSCCN(CC(N)=O)C(=O)[C@H](Cc2ccccc2)NC1=O (H-CFW[dW]KTF[N(2-mercaptoethyl)Gly]-NH2; disulfide 1-8) |  |  |  |  |  | 40.7 | > 1000 | 1.2 | 5.2 | 41.1 | 3 |

Other lines, results leading:

| IC50 ([1]; cho-k1) [nM] | IC50 ([2]; cho-k1) [nM] | IC50 ([3]; cho-k1) [nM] | IC50 ([4]; cho-k1) [nM] | IC50 ([5]; cho-k1) [nM] | IC50 [1] [nM] | IC50 [2] [nM] | IC50 [3] [nM] | IC50 [4] [nM] | IC50 [5] [nM] | half-life [6] [h] | SMILES |
| --- | --- | --- | --- | --- | --- | --- | --- | --- | --- | --- | --- |
|  |  |  |  |  | > 100 | > 1000 | 2.8 | 1.3 | > 100 |  | C[C@@H](O)[C@@H]1NC(=O)[C@H](CCCCN)NC(=O)[C@@H](Cc2c[nH]c3ccccc23)NC(=O)[C@H](Cc2c[nH]c3ccccc23)NC(=O)[C@H](Cc2ccccc2)NC(=O)CCSSCCN(CC(N)=O)C(=O)[C@H](Cc2ccccc2)NC1=O |
|  |  |  |  |  | 15.6 | > 1000 |  | 28.7 | > 100 |  | C[C@@H](O)[C@@H]1NC(=O)[C@H](CCCCN)NC(=O)[C@@H](Cc2c[nH]c3ccccc23)NC(=O)[C@H](Cc2c[nH]c3ccccc23)NC(=O)[C@H](Cc2ccccc2)NC(=O)CSSCCN(CC(N)=O)C(=O)[C@H](Cc2ccccc2)NC1=O |
|  |  |  |  |  | > 100 | > 1000 | 7.8 | 4.1 | 49.5 |  | C[C@@H](O)[C@@H]1NC(=O)[C@H](CCCCN)NC(=O)[C@@H](Cc2c[nH]c3ccccc23)NC(=O)[C@H](Cc2c[nH]c3ccccc23)NC(=O)[C@H](Cc2ccccc2)NC(=O)CNCCSSCCN(CC(N)=O)C(=O)[C@H](Cc2ccccc2)NC1=O |
